This series can be described thus: Toxicity liver stage against HepG2, at 10uM. Format: cell-based. Also on record: test concentration 10 uM, cell line HepG2-A16-CD81EGFP. Particulars: human, HepG2-A16-CD81EGFP cells; read-out: INHIBITION
In outline:
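Uninfected HepG2-A16-CD81EGFP cells, 3 × 10^3 per well, 1536-well, plated on prespotted compound at 10 μM final, parasite-free screening media added to match infected plates; puromycin 10 μM positive, DMSO 0.5% negative; run in parallel with 48 h PbLuc assay at 37 °C, 5% CO2; viability by CellTiter-Glo luminescence, normalized to controls.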
On to `O=C(NC[C@H]1OC[C@@H](NCc2ccccn2)[C@@H]1O)c1ccc(F)cc1`, for which the cytotoxicity at 10 µM was -2.65%.

As to `COC(=O)N1CCN2C[C@H](CO)[C@@H](c3ccccc3)[C@H]2C1`, the cytotoxicity at 10 µM stood at 6.12%. For the compound `O=C(NCC(Cc1cccc(F)c1)n1cccc1)C1CC1` (stereo not drawn), the cytotoxicity at 10 µM amounted to 1.22%. With `CSCC(C)(O)CNC(=O)Nc1cc(C)cc(C)c1` (stereo not drawn) the figure was -3.24%.

As for `CCOc1ccc(NC(=O)Nc2cnc(N3CCOCC3)nc2)cc1`, the cytotoxicity at 10 µM is -11.4%. On to `O=C1COc2ccc(Cl)cc2CN1CC1CC1`, for which the cytotoxicity at 10 µM was -9.2%. With `CCN1CC2(CCCCN2C(=O)c2ccsc2)CC1=O` (stereo not drawn) the figure was 5.97%; with `c1ccc(COC[C@@]23CCC[C@@H]2CN(Cc2ccccn2)C3)nc1`, 1.39%. As to `CCNC(=O)c1cc(OC)c2cc(F)cc(C)c2n1`, the cytotoxicity at 10 µM is -3.42%. Take `Cc1nn(CCC(=O)NC2CCS(=O)(=O)C2)c(C)c1Br` (stereo not drawn): the cytotoxicity at 10 µM came out at 0.549%. With `O=C(NCCCN1CCOCC1)c1ccn(COc2ccccc2)n1`, the cytotoxicity at 10 µM stood at 5.5%. With `CCOc1ccc(N2CCCN=C2NC(=O)c2ccc(OC)cc2)cc1` the figure was 6.03%; with `CCn1cc(CNc2ccc(F)c(F)c2)cn1`, -0.0638%; with `CCS(=O)(=O)N1CCCC(n2nnn(-c3ccccc3)c2=O)C1` (stereo not drawn), 2.65%. Then `Cc1nonc1CN(C)Cc1cnn(-c2ccc(Cl)cc2)c1`, with -16.3%; and `Cc1cccc(CC2CCCN(C(=O)Cc3csc(C)n3)C2)n1` (stereo not drawn), with -26.5%. Then `Cc1cc(C)nc(C2CCN(C(=O)c3cnco3)C2)n1` (stereo not drawn), with -4.22%; and `CCc1cc(C(F)(F)F)c2c(C3CCCN(C(=O)COC)C3)noc2n1` (stereo not drawn), with -17.6%; and `Cc1noc(CCNC(=O)c2ccc(Br)c(S(=O)(=O)N(C)C)c2)n1`, with 6.45%. In the case of `COc1cccc(F)c1C(C)NC(=O)NCc1cnc(C)s1` (stereo not drawn), the cytotoxicity at 10 µM is -4.94%. Then `Cc1noc(C(C)C)c1C(=O)NCC1CCN(c2ccccc2)C1` (stereo not drawn), with -11.8%.

On to `CCC(O)(CNCc1ccncc1)c1ccc(Br)cc1` (stereo not drawn), for which the cytotoxicity at 10 µM was -8.64%. Then `c1cc(CNCc2cccc3c2OCCO3)cc(Cn2cncn2)c1`, with -1.54%. Take `CC(C)c1nnc(CN2CCCc3ccc(S(N)(=O)=O)cc32)o1`: the cytotoxicity at 10 µM was -1.08%. With `CN(CC(=O)NCC1CCCCC1)S(=O)(=O)c1cccnc1` the figure was 3.82%; with `CC(C)(C)C(=O)NCCCc1nc2ccccc2[nH]1`, 5.68%. With `CCOCCC(=O)NC(Cc1ccc(C)cc1)c1ccccn1` (stereo not drawn) the figure was -1.55%; with `CCc1nc(CCNc2ncccc2C#N)sc1C`, 15.4%. With `CC(CNC(=O)c1cccc(C#N)c1)N1CCc2ccccc21` (stereo not drawn) the figure was -16.3%; with `CCC(C)(CC(=O)OC)NC(=O)c1cccc(F)c1F` (stereo not drawn), -4.13%. On to `COc1cc(NC(=O)N(C)Cc2ccc(Br)o2)ncn1`, for which the cytotoxicity at 10 µM is -4.12%. Then `CC(C)n1c(C2CCCN(CC(N)=O)C2)nc2ccccc21` (stereo not drawn), with -7.68%; and `CC(CO)NC(=O)Nc1ccc(COC2CCCC2)cc1` (stereo not drawn), with -7.41%; and `CC1CCN(CCNC(=O)C2CCN(C(=O)C3CC3)CC2)CC1`, with 6.86%. Then `CN(C)C(=O)Cn1cc(C(=O)NCCc2cccc(Cl)c2Cl)nn1`, with -1.42%; and `CCc1nnc2n1CCN(C(=O)c1ccc3c(c1)nnn3C)C2`, with -4.68%.

As for `CCOc1ccccc1NC(=O)N(CCO)Cc1ccsc1`, the cytotoxicity at 10 µM is 0.633%.

As for `Cc1noc(Cl)c1CC(=O)N1CCCC1Cn1cccn1` (stereo not drawn), the cytotoxicity at 10 µM is -9.76%. Then `N#Cc1cccc(NC(=O)N2CCCC(N3CCCC3=O)C2)c1` (stereo not drawn), with 7.92%; and `CC(C)NC(=O)NCCCOC1CCOCC1`, with -17%; and `CC(=O)N(c1ccc(F)cc1)c1nc(CN2CCCC2C(C)C)cs1` (stereo not drawn), with -12.2%.

For `O=C1CCCN1c1cccc(CNCc2nc(-c3ccco3)no2)c1`, the cytotoxicity at 10 µM was 0.379%. With `CNS(=O)(=O)c1csc(C(=O)N(C)Cc2ccccc2C)c1` the figure was 6.78%; with `CN(CCS(=O)(=O)c1cc(Cl)ccc1Cl)CC(=O)Nc1ccc(F)cc1`, 8.9%. Then `CC(CC1CC1)NCCCN1CCCN(C)CC1` (stereo not drawn), with 31.7%; and `Cc1noc(CCCC(=O)Nc2ncccc2Br)n1`, with -15.7%.

With `CCc1nc(NS(=O)(=O)c2cc(C)ccc2F)no1`, the cytotoxicity at 10 µM was -4.71%. With `CC(=O)c1cccc(OCCCC(=O)N(C)CCc2ccncc2)c1` the figure was -11.7%; with `Cc1nc(C)n(CC2CCCCN2CCS(C)(=O)=O)n1` (stereo not drawn), -10.9%. Regarding `CC(C)CNC(=O)NC(=O)CNc1ccccc1SCC(C)C#N` (stereo not drawn), the cytotoxicity at 10 µM was -8.05%. Regarding `NS(=O)(=O)CCNC(=O)C1(c2ccc(Br)cc2)CC1`, the cytotoxicity at 10 µM was -4.69%. With `NC(=O)c1cc(NC(=O)N2CCCCCC2)ccc1F` the figure was 0.692%; with `O=C(C1CCOC1)N1C[C@@H]2CCN(C(=O)c3cscn3)[C@@H]2C1` (stereo partly drawn), -2.85%; with `Cc1nc(CN2C[C@@H]3CN(C(=O)CC(F)(F)F)C[C@@H]3C2=O)cs1`, -73.5%.

As for `CN(Cc1ccc(-n2ccnc2)cc1)Cc1ncc[nH]1`, the cytotoxicity at 10 µM stood at 3.69%. Then `CCn1ccnc1CN1CCCn2nc(CNC(=O)C3CCC3)cc2C1`, with -7.79%.

As to `CO[C@H]1COC[C@@H]1NC(=O)C1(Oc2ccc(Cl)cc2)CCNCC1`, the cytotoxicity at 10 µM was -1.91%. Consider `CC(C)N1CCCC2(CCN(c3nccc(C(F)(F)F)n3)C2)C1=O` (stereo not drawn), for which the cytotoxicity at 10 µM stood at 11.4%. With `Cc1ccc(C(=O)N2CCC3(CCC(=O)N(CC(C)O)C3)CC2)c(O)c1` (stereo not drawn) the figure was 11%; with `CCn1nc(C)c(CCNC(=O)C2CCCN(C(N)=O)C2)c1C` (stereo not drawn), -11.2%. Then `CCC(CO)N(Cc1ccc(F)cc1)Cc1c(C)nn(C)c1Cl` (stereo not drawn), with 8.64%; and `CC(NC1CCCC1)c1ccccc1-n1cccn1` (stereo not drawn), with 7.5%. With `CCOc1ccccc1OCCN(C)Cc1ncnn1CC` the figure was 10.2%; with `CC(C)Cc1cc(C(=O)NCC(O)CN2CCCCCC2)on1` (stereo not drawn), -1.53%.

As to `Cc1nc(C)c(C)c(NCCSCc2[nH]cnc2C)n1`, the cytotoxicity at 10 µM is 2.3%. Consider `CN1CCN(C[C@@H]2CN(C(=O)NCC3CCCCC3)C[C@@H]2CO)CC1`, for which the cytotoxicity at 10 µM was -9.18%.

For `CCCSCC(=O)N1C[C@@H](NC(C)=O)[C@H](c2ccc(OC)cc2)C1`, the cytotoxicity at 10 µM is 7.41%. With `CC(C)N(Cc1nccn1C)C(=O)c1cnc(O)cn1` the figure was -1.82%.

On to `Cc1ccc(C(=O)O)cc1-c1cccc(C(C)N(C)C)c1` (stereo not drawn), for which the cytotoxicity at 10 µM is -3.17%. With `CCC(=O)N1CCCC1c1nccnc1Nc1nc(C)cc(C)n1` (stereo not drawn) the figure was 3.99%. With `O=C(Cc1c(F)cccc1Cl)N1CCC(Nc2cccnn2)CC1` the figure was -4.92%. Then `CN(C)c1cc(C(=O)N2CCCCC2CNS(C)(=O)=O)ccn1` (stereo not drawn), with -16%; and `Cc1nc(C)n(CC2CCCN(CCC(=O)NC3CCCC3)C2)n1` (stereo not drawn), with -6.73%.

As to `O=C(CN(Cc1ccco1)C1CC1)N1CCCCCC1`, the cytotoxicity at 10 µM was -3.26%. With `COc1cc2ccccc2cc1C(=O)N1CCCC(c2nncn2C)C1` (stereo not drawn), the cytotoxicity at 10 µM is -6.9%. For the compound `Cn1cnnc1C1CCCN(C(=O)c2cc3ccccc3[nH]2)C1` (stereo not drawn), the cytotoxicity at 10 µM is -7.88%. With `CCc1ccc(S(=O)(=O)Nc2c(C)cccc2C(=O)O)s1` the figure was -15.9%; with `Cn1ccc(CN2CCCC2c2ccc3c(c2)OCCCO3)cc1=O` (stereo not drawn), -4.2%; with `Cc1csc(N2CCCN(C(=O)C3(C#N)CCCCC3)CC2)n1`, -2.45%. Then `CCc1nc(C2CCCN2C(=O)c2ccc3c(c2)nc(C)n3C)no1` (stereo not drawn), with 3.54%; and `COc1ccc(CN2CCCC2Cn2nc(C)nc2C)cc1F` (stereo not drawn), with 2.89%.

Regarding `CC(CNCc1ccc2c(c1)n(C)c(=O)n2C)Oc1ccccn1` (stereo not drawn), the cytotoxicity at 10 µM stood at 6.27%. With `COCCN1CCn2c(CN(C)C(C)C)cnc2C1` the figure was -2.92%. Then `CCN1CCn2c(C)cnc2C12CCN(C(=O)c1cscn1)CC2`, with 6.59%. Then `CO[C@@H]1CC[C@H]2[C@H]1OCCN2Cc1ccc(F)c(F)c1`, with 4.33%; and `c1cncc(CO[C@H]2CC[C@H]3[C@@H]2OCCN3C2CCOCC2)c1`, with -14.4%.

Turning to `O=C1CCCN1Cc1nnc2n1CCN(Cc1ccco1)CC2`, the cytotoxicity at 10 µM was determined as 3.39%. With `COc1ccc(CN2CCC3(CC2)CCN(CC(=O)N(C)C)C3=O)cc1` the figure was -0.449%; with `COc1cccc(-c2c[nH]c(C3CCCN3)n2)c1` (stereo not drawn), -4.91%. With `CN1CCN(Cc2cccnc2)C2(CCN(c3ncc(F)cn3)C2)C1=O` (stereo not drawn) the figure was -6.49%; with `COC[C@H]1CCC[C@]12CN(CCc1ccccc1)CCO2`, 4.34%; with `Cc1cccc(CN2C[C@@H]3OCCN(S(=O)(=O)N(C)C)[C@@H]3C2)c1`, -12.4%. With `CCOCC1CN(c2ccncn2)Cc2cnn(CC3CC3)c21` (stereo not drawn) the figure was 6.38%. `CC(=O)N1C[C@@H]2CN(Cc3cccnc3)CCO[C@@H]2C1`: the cytotoxicity at 10 µM was -0.271%. Then `Cc1ccc(N2CCCC3(COCCN(c4nccs4)C3)C2)nn1` (stereo not drawn), with -1.05%; and `O=C1NC2(CCN(C(=O)c3ccccc3)CC2)CC1c1cccnc1` (stereo not drawn), with -10.9%; and `CS(=O)(=O)N1C[C@H]2CC[C@@H](C1)N(C(=O)Cn1ccc3ccccc31)C2`, with -1.38%. With `COCC(=O)NCC1CCC(c2nnc(-c3cccnc3)o2)CC1` (stereo not drawn) the figure was -2.74%.
